The source of these data is article PMC3107735 (Biochemistry, 2011).

One data set deals with aptamer-thrombin complex (Bos taurus, UniProt P00735). Put plainly: ITC, ligand titrated into pre-formed aptamer-thrombin complex. The class given is binding, bovine. The note with it: apt-thrombin in cell, 25°C; for Ka / N (stoichiometry of binding) / ΔH: pH 7.4; for -TΔS: computed from ΔG-ΔH; for ΔG: obtained from KA.
Data set [1] addresses T1, thrombin (Bos taurus, UniProt P00735). Put plainly: Isothermal titration calorimetry. The class given is binding, bovine. The note with it: for Ka / N (stoichiometry of binding) / ΔH / -TΔS / ΔG: thrombin in cell, 25°C; for Ka / N (stoichiometry of binding) / ΔH: pH 7.4; for -TΔS: computed from ΔG-ΔH; for ΔG: obtained from KA.
The next data set addresses TM45-thrombin (Bos taurus, UniProt P00735). Put plainly: ITC, ligand titrated into TMEGF45-thrombin complex. The class given is binding, bovine. The note with it: TM45-thrombin in cell, 25°C; for Ka / N (stoichiometry of binding) / ΔH: pH 7.4; for -TΔS: computed from ΔG-ΔH; for ΔG: obtained from KA.
The target of data set [2] is T1, thrombin. The note with it: DSC; increases from 57°C for thrombin; cited from earlier work.
In the next data set the target is PPACK-thrombin (Bos taurus, UniProt P00735). Put plainly: ITC, ligand titrated into PPACK-thrombin. The class given is binding, bovine. The note with it: ppack-thrombin in cell, 25°C; for Ka / N (stoichiometry of binding) / ΔH: pH 7.4; for -TΔS: computed from ΔG-ΔH; for ΔG: obtained from KA. In a few lines: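 Bovine α-thrombin treated with PPACK (1.1 μmol per 1 mL fraction, 3 h shaking, room temperature), re-purified by size exclusion the same day, and held at 6.5 μM in the cell (BCA). Buffer was 50 mM Bis-tris propane pH 7.4, 150 mM NaCl, 2.5 mM CaCl2. Degassed ligand at 65-70 μM was injected at 25°C with a 180 s initial delay. Heats were integrated and corrected for dilution; ΔG came from Ka and -TΔS from ΔG-ΔH.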

In data set [3] the target is T1, thrombin. Put plainly: Differential scanning calorimetry. The arrangement: species or system bovine. The note with it: DSC; 25 μM thrombin; thrombin alone 56.9°C or 57.9°C (Figure 6 legend).

Several values for one entry are separate records, joined by “and”; a condition that tells them apart may be missing. Identical values can stand only once.

Take `CCC1CCN(C(=O)[C@H](CCCNC(=N)N)NS(=O)(=O)c2cccc3c(N(C)C)cccc23)CC1` [DAPA, dansyl-L-arginine-(3-ethyl-1,5-pantanediyl) amide]: the Ka on aptamer-thrombin complex (with 2.5 mM calcium) is 5.6 ± 2.1 ×10^7 M^-1; on aptamer-thrombin complex (without calcium) it was 5.8 ± 0.37 ×10^7 M^-1; at thrombin [1] (with 2.5 mM calcium), 4.5 ± 0.5 ×10^7 M^-1; at thrombin [1] (without calcium), 4.5 ± 2.5 ^1 ×10^7 M^-1; at TM45-thrombin (with 2.5 mM calcium), 5.9 ± 2.2 ×10^7 M^-1; on TM45-thrombin (without calcium), 5.0 ± 1.8 ×10^7 M^-1. In addition, the “N (stoichiometry of binding)” value on aptamer-thrombin complex (with 2.5 mM calcium) is reported as 1.06 ± 0.08; on aptamer-thrombin complex (without calcium), 1.11 ± 0.1; at thrombin [1] (with 2.5 mM calcium) it was 0.9 ± 0.1; at thrombin [1] (without calcium), 0.9 ± 0.1; on TM45-thrombin (with 2.5 mM calcium) it was 1.00 ± 0.06; on TM45-thrombin (without calcium), 0.86 ± 0.02. In addition, the ΔH at aptamer-thrombin complex (with 2.5 mM calcium) is -20.1 ± 0.84 kJ/mol; on aptamer-thrombin complex (without calcium), -17.6 ± 1.3 kJ/mol; on thrombin [1] (with 2.5 mM calcium), -25.9 ± 0.17 kJ/mol; at TM45-thrombin (with 2.5 mM calcium), -20.9 ± 0.42 kJ/mol; on TM45-thrombin (without calcium), -18.8 ± 0.84 kJ/mol. Further, the “-TΔS” value at aptamer-thrombin complex (with 2.5 mM calcium) is -23.8 ± 1.7 kJ/mol; at aptamer-thrombin complex (without calcium), -26.8 ± 2.9 kJ/mol; at thrombin [1] (with 2.5 mM calcium), -17.6 ± 0.42 kJ/mol; at thrombin [1] (without calcium), -18.4 ± 2.5 kJ/mol; at TM45-thrombin (with 2.5 mM calcium), -23 ± 0.84 kJ/mol; on TM45-thrombin (without calcium) it was -25.1 ± 1.7 kJ/mol. For the same compound, the ΔG was -43.9 ± 1.3 kJ/mol on aptamer-thrombin complex (with 2.5 mM calcium); -44.4 ± 1.7 kJ/mol on aptamer-thrombin complex (without calcium); -43.5 ± 0.42 kJ/mol at thrombin [1] (with 2.5 mM calcium); -43.1 ± 1.7 kJ/mol at thrombin [1] (without calcium); -43.9 ± 0.84 kJ/mol at TM45-thrombin (with 2.5 mM calcium); -43.9 ± 0.84 kJ/mol at TM45-thrombin (without calcium).
Take `NC(N)=NCCC[C@H](NC(=O)[C@@H]1CCCN1C(=O)[C@H](N)Cc1ccccc1)C(=O)CCl` [PPACK, DPhe-Pro-Arg-chloromethyl ketone]: on thrombin [2], the “Tm of thrombin with ligand bound at the active site” value was 70 °C.
As to GGTTGGTGTGGTTGG [aptamer], in the data set with PPACK-thrombin (with 2.5 mM calcium), the Ka is reported as 1.4 ± 0.6 ×10^7 M^-1, the “N (stoichiometry of binding)” value turned out to be 0.9 ± 0.1, the ΔH is -87.9 ± 1.3 kJ/mol and the “-TΔS” value was determined as 47.3 ± 0.017 kJ/mol. The ΔG with PPACK-thrombin (with 2.5 mM calcium) was -40.6 ± 1.3 kJ/mol. Further, in the data set with PPACK-thrombin (without calcium), the Ka was 0.8 ± 0.1 ×10^7 M^-1, the “N (stoichiometry of binding)” value is reported as 0.98 ± 0.02, the ΔH was -74.1 ± 4.6 kJ/mol and the “-TΔS” value was found to be 34.7 ± 5.02 kJ/mol. Besides, the ΔG in the data set with PPACK-thrombin (without calcium) was -39.3 ± 3.3 kJ/mol. In the data set with thrombin [3], the “melting (denaturation) temperature of thrombin with ligand bound at exosite 1” value is 57.9 °C and 58.7 °C. Moreover, in the data set with thrombin [1] (with 2.5 mM calcium), the “N (stoichiometry of binding)” value stood at 0.87 ± 0.04, the ΔH was -93.7 ± 0.42 kJ/mol, the “-TΔS” value is 52.7 ± 4.18 kJ/mol and the ΔG was -41 ± 0.42 kJ/mol. Moreover, in the data set with thrombin [1] (without calcium), the Ka was 0.9 ± 0.2 ×10^7 M^-1, the “N (stoichiometry of binding)” value stood at 0.96 ± 0.1, the ΔH was -84.5 ± 3.3 kJ/mol and the “-TΔS” value turned out to be 43.9 ± 3.8 kJ/mol. The ΔG with thrombin [1] (without calcium) was -40.6 ± 0.84 kJ/mol. Moreover, the ΔH with thrombin [1] (without calcium, listed as DNA aptamer) is -84.5 kJ/mol.
Consider calcium, for which the “change in heat upon addition to thrombin in the cell (ITC)” value at thrombin [1] (calcium added to thrombin in the cell) is reported as “no measurable direct binding”.
